Source: PMC3018684 (Free radical research, 2010)
Blank lines part the entries; values can stand above or below the compound they belong to.

Assays:
[1] = Ex vivo scavenging of N-chloramines in CF sputum sol-phase; set-up: species or system human; conditions: 2 μM antioxidant, 25 μl CF sputum sol-phase, 30 min
[2] = biological target: purified human MPO (Homo sapiens, UniProt P05164); test: Inhibition kinetics of MPO-dependent TMB oxidation by thiol antioxidants; assay type: biochemical; conditions: for mode of inhibition of MPO-catalyzed oxidation of TMB: double reciprocal plots 1/V vs 1/[TMB]
Sequence of purified human MPO (P05164 279-745 limits assumed): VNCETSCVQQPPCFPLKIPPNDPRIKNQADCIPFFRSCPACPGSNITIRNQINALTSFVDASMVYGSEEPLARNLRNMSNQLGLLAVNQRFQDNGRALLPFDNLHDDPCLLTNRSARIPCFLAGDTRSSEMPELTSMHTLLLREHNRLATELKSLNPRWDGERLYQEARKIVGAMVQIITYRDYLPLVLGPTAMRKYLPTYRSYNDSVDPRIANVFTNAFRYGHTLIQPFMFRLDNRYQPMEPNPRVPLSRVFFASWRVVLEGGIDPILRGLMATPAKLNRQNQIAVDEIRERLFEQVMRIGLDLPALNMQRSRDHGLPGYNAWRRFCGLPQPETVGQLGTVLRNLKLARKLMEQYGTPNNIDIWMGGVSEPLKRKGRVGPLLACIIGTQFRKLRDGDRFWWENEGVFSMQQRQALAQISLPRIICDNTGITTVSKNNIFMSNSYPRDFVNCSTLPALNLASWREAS
Sequence of purified human MPO (P05164 165-273 limits assumed): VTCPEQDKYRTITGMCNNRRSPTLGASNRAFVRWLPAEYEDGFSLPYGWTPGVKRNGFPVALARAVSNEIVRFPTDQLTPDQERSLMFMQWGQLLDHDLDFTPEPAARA
In short: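 Purified human MPO (1.5 nM) incubated with test thiol at 0.1–1 μM. Activity measured as initial rate of TMB oxidation, with TMB varied from 20 to 180 μM. Data plotted as double reciprocal 1/V vs 1/[TMB] (Lineweaver-Burk) for each inhibitor level. Slopes of these lines replotted against inhibitor concentration to derive Ki.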

[3] = tested on: MPO compound I and II; conditions: cited from earlier work; for rate constant k of reaction with compound I and II of MPO: both compound I and II
[4] = tested on: MPO in CF sputum; assay type: biochemical, human; conditions: extrapolated from IC50 in about 2000-fold diluted sputum (Fig 4)
[5] = tested on: NF-κB; conditions: GSH 1 mM with CF sputum sol-phase 10 μl/ml, HBE1 cells
[6] = cited from earlier work
[7] = CF patients, 300/450 mg three times daily for 14 days; cited from earlier work
[8] = pH 7.4; cited from earlier work
[9] = tested on: ground state ferric MPO; conditions: cited from earlier work
[10] = oral 0.6–1.0 g three times daily for 4 weeks; cited from earlier work
[11] = no reference given; cited from earlier work
[12] = inhalation in CF patients, secondary to acidic nature; no reference given; cited from earlier work

Ki [2]: 80 nM | mode of inhibition of MPO-catalyzed oxidation of TMB [2]: competitive
SMILES: N[C@@H](CCC(=O)N[C@@H](CS)C(=O)NCC(=O)O)C(=O)O [GSH, glutathione]
lowering of N-chloramine levels [1]: 62 ± 11% | rate constant k of reaction with compound I and II of MPO [3]: 10^1–10^2 M^−1s^−1 | respiratory tract lining fluid concentration required to inhibit MPO in the CF airway [4]: 1 to 50 mM | p65 nuclear translocation induced by CF sputum (sol-phase) [5]: inhibit p65 nuclear translocation | rate constant k of reaction with taurine chloramine [6]: 115 ± 14 M⁻¹ s⁻¹ | lung function after aerosolized GSH [7]: improved lung function | second-order rate constant for reaction with H2O2 [8]: 0.87 M⁻¹ s⁻¹

SMILES: OO [H2O2]
rate constant k of reaction with ground state ferric MPO [9]: 2.6e+07 M⁻¹ s⁻¹

SMILES: CC(=O)N[C@@H](CS)C(=O)O [NAC, N-acetylcysteine]
lowering of N-chloramine levels [1]: 80 ± 11% | mode of inhibition of MPO-catalyzed oxidation of TMB [2]: non-competitive | rate constant k of reaction with compound I and II of MPO [3]: 10^1–10^2 M^−1s^−1 | respiratory tract lining fluid concentration required to inhibit MPO in the CF airway [4]: 1 to 50 mM | rate constant k of reaction with taurine chloramine [6]: 46 ± 7 M⁻¹ s⁻¹ | reactivity with taurine chloramine relative to GSH (times less reactive) [6]: approx. 2.5 | lung function, as assessed by FEV1 [10]: no improvement in lung function | neutrophil GSH content [10]: increased neutrophil GSH content | neutrophil influx in CF airways [10]: decreased neutrophil influx in CF airways | sputum IL-8 levels [10]: decreased sputum IL-8 levels | sputum elastase activity [10]: decreased sputum elastase activity | second-order rate constant for reaction with H2O2 [8]: 0.16 M⁻¹ s⁻¹ | pKa [11]: 2.2 | side effects on inhalation [12]: can induce bronchospasm

SMILES: Cc1cc(-c2cc(C)c(N)c(C)c2)cc(C)c1N [TMB, 3, 3′, 5, 5′-tetramethylbenzidine]
rate constant of reaction with MPO compound I [3]: 3.6e+06 M⁻¹ s⁻¹ | rate constant of reaction with MPO compound II [3]: 940000 M⁻¹ s⁻¹
